OX1R antag-1 – OX1R (human) antagonism. O43613. OX1R-expressing cells, FRET antagonist read-out. inhibition, % at 6.6 µM. hit rate 1.8% among 330,000; in the data active = inhibition mostly above about 38%, no sharp cut-off; inactive = mostly below about 40%;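 note: 0% = agonist challenge alone and 100% = reference antagonist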
TAAR1 ag – human TAAR1 agonism. Q96RJ0. CHO RD-HGA16 TAAR1, Fluo-8 calcium fluorescence; vehicle wells 0%, saturating PEA agonist 100%. activation, % at 3 µM. hit rate 0.99% among 360,000. AID 624467;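 active = activation above the mean activation of all test compounds in the run plus 3 SD, cut at about 38% in these data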
Target sequence (Q96RJ0 whole entry, looked up): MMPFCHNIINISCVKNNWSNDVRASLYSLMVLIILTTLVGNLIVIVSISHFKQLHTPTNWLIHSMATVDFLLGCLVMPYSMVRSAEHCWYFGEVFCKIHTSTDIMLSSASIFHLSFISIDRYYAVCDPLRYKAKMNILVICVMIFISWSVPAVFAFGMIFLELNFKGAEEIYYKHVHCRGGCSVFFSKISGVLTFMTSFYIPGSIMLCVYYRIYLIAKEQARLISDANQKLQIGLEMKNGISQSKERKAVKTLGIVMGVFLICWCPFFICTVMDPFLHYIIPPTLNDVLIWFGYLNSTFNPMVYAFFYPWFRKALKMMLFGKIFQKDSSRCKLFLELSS
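System: CHO RD-HGA16 cells carrying human TAAR1 plus Gα16; Incubation: 17-24 h seeding, 75 min 37 °C dye, 30 min RT; Measured by: Fluo-8 fluorescence, 5 s baseline then 140 s kinetic read; Control set: DMSO and PEA EC100; Replication: single well for each compound.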
GPR7 antag – antagonists of human GPR7 (neuropeptides B/W receptor 1) | GPR7-expressing cells, fluorescence antagonist assay | hit rate 1.1% among 290,000 | P48145 | inhibition, % at 4.4 µM | AID 1861; in the data active = inhibition above about 16%, passing the limit was not always enough;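 note: cells stimulated with the agonist NPW; 0% = agonist with vehicle and 100% = vehicle without agonist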
Target sequence (P48145 whole entry, looked up): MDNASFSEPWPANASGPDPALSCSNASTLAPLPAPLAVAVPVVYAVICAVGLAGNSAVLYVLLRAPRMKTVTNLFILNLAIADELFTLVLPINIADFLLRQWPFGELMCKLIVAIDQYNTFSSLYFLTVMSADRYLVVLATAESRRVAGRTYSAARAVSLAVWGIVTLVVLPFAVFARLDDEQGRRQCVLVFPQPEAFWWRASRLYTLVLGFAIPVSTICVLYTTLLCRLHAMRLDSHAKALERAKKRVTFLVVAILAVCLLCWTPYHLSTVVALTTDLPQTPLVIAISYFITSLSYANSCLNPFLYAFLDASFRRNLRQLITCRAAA
OX1R antag-2 – antagonists of human orexin 1 receptor | CHO/OX1R cells, Fluo-8 calcium fluorescence, orexin A | inhibition, % at 5 µM | hit rate 0.43% among 330,000 | AID 434989;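 active = inhibition above its plate's threshold, mean inhibition of all tested compounds on the plate plus 3 SD, cut at about 37% in these data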;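 note: 0% = orexin A challenge wells and 100% = SB-334867-A antagonist wells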
CHO parental Ca – counter-screen: ATP calcium response change in parental CHO cells | parental CHO-K1, ATP-induced calcium, Fluo-8 fluorescence | inhibition, % at 5.6 µM | hit rate 0.63% among 330,000 | AID 463079;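 active = inhibition above that plate's mean sample inhibition plus 3 SD, cut at about 26% in these data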;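 note: 0% = ATP-challenged DMSO wells and 100% = DMSO wells without ATP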
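Test system: untransfected parental CHO cell line; also added: ATP stimulus; dosing: 5.6 µM, single dose; signal: calcium-sensitive Fluo-8 fluorescence; measure: percent inhibition of ATP-evoked calcium rise, normalized to controls; benchmarks: low control ATP plus DMSO, high control DMSO only; replication: one well per compound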
TAAR1 antag – antagonists of human TAAR1; CHO RD-HGA16 TAAR1, Fluo-8 calcium fluorescence, antagonist; inhibition, % at 3 µM; Q96RJ0; hit rate 1.5% among 360,000;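 active = inhibition above a per-plate cutoff, the mean inhibition of test compounds on that plate plus 3 SD, cut at about 49% in these data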;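 note: 0% = DMSO plus EC80 beta-PEA response and 100% = DMSO alone without agonist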
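Test system – hTAAR1-expressing CHO RD-HGA16 cells, Gα16-coupled · Also added – β-PEA at EC80 concentration, post-compound challenge · Compound – 3 µM, single point · Incubation – dye loading 75 min at 37 °C, then 30 min room temperature · Measured by – Fluo-8 intracellular calcium dye fluorescence, real-time kinetic reads · Benchmarks – vehicle and agonist controls · Replicates – singlicate, one well per test compound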
TAAR1 ag conf – human TAAR1 agonism, confirmed; activation, % at 3 µM; shares compounds with TAAR1 ag; AID 651783; CHO RD-HGA16 TAAR1, Fluo-8 calcium fluorescence; scaled: DMSO 0%, maximal phenethylamine 100%; hit rate 82% among 2,400;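 active = activation above a cutoff set at the run's mean compound activation plus 3 SD, cut at about 39% in these data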
Ga16 nonsel ag – nonselective agonist in parental cells, TAAR1 agonist counter-screen | shares compounds with TAAR1 ag | CHO-Ga16 parental, Fluo-8 calcium fluorescence; normalized to maximal ATP response, DMSO zero | activation, % at 3 µM | hit rate 50% among 2,400 | AID 651787;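 active = activation above the run cutoff, the mean activation over all tested wells plus 3 SD, cut at about 12% in these data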;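 note: 0% = DMSO wells and 100% = maximal ATP response on the peak over basal ratio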
TAAR1 desensitize – TAAR1 response desensitization, agonist counter-screen; shares compounds with TAAR1 ag; hit rate 46% among 2,400; CHO RD-HGA16 hTAAR1, Fluo-8 calcium, beta-PEA response inhibition; inhibition, % at 3 µM; AID 651951;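 active = inhibition above the run cutoff, the mean inhibition of all test compounds plus 3 SD, cut at about 49% in these data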;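 note: beta-PEA stimulus applied at its EC80; loss of beta-PEA calcium signal after compound pretreatment read as receptor desensitization; 0% = DMSO with beta-PEA at EC80 and 100% = DMSO alone without agonist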
Ga16 nonsel ant – nonselective Ga16 antagonist in TAAR1 agonist counter-screen; shares compounds with TAAR1 ag; CHO-Ga16 ATP-induced calcium, Fluo-8 fluorescence; inhibition, % at 3 µM; hit rate 39% among 2,400; AID 651952;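 active = inhibition above the plate's mean compound inhibition plus 3 SD, computed per plate, cut at about 22% in these data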;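 note: 0% = EC80 ATP with DMSO and 100% = DMSO wells without ATP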
* marks the source's active call; other numbers are inactive results; · = no result given. The list is not random: actives were taken first. Their share in the collection is about 4.6%.

SMILES | OX1R antag-1 | TAAR1 ag | GPR7 antag | OX1R antag-2 | CHO parental Ca | TAAR1 antag | TAAR1 ag conf | Ga16 nonsel ag | TAAR1 desensitize | Ga16 nonsel ant
CCOC(=O)c1c(NS(=O)(=O)c2cccc(OC)c2)sc2c1CCC2 | 5 | 55* | -7 | -20 | -16 | 10 | 64* | 54* | 42 | 26*
CCOc1ccc(NS(=O)(=O)c2ccc(C(=O)NCC3(N(C)C)CCCCC3)cc2)cc1 | 2 | 66* | · | 20 | 55* | 46 | 37 | 11 | 24 | 27*
Cc1ccccc1NC(=O)CNC(=O)c1ccc(C(F)(F)F)cc1 | 20 | -2 | -4 | -8 | -10 | 5 | · | · | · | ·
c1ccc(CCNCC2COc3ccccc3O2)cc1 (stereo not drawn) | 6 | 16 | -5 | -19 | -19 | 4 | · | · | · | ·
COC(=O)[C@]12C[C@H](CC(=O)NCC3CCCCC3)C(=O)N(Cc3ccccc3)C1=C[C@H](C1CCCC1)O[C@@H]2C | · | -3 | · | · | · | -29 | · | · | · | ·
CCn1c2ccccc2c2cc(/C=N/NC(=O)c3ccc(O)cc3)ccc21 | 76* | 47* | -10 | 9 | -21 | 30 | 47* | 2 | 29 | 13
COc1nc(NC(C)(C)C)nc(Oc2ccc(=O)n(C)n2)n1 | -1 | 1 | -2 | -10 | -5 | -1 | · | · | · | ·
CC(C)(C)NC(=O)CN(C(=O)CNS(=O)(=O)c1ccc(Cl)cc1)c1ccc2c(c1)OCCO2 | 24 | 72* | 5 | -23 | -22 | 6 | 100* | 45* | 25 | 8
O=C(NCCc1ccccc1)C(=O)NCC1OCCN1S(=O)(=O)c1ccc([N+](=O)[O-])cc1 (stereo not drawn) | 24 | 47* | 13 | -6 | -9 | 28 | 73* | 2 | 22 | 9
CC(=NCCc1ccccc1)C1=C(O)CSC1=O | 39 | 93* | -10 | -23 | -12 | 75* | 84* | 0 | 56* | 6
Nc1nnc(/C=C/c2ccccc2Cl)s1 | 18 | 1 | -10 | -11 | -10 | 5 | · | · | · | ·
Cc1nc(SCc2ccc(Cl)c(Cl)c2)n[nH]1 | · | -1 | -15 | · | · | -6 | · | · | · | ·
Cc1ccc(CC2(OCCN(C)C)CCC(C(C)(C)C)CC2)cc1 (stereo not drawn) | · | 63* | · | · | · | 23 | 85* | 45* | 75* | 41*
CC(C)(C)OC(=O)NCCCC[C@@H](C(=O)NCCCCCCCCCCC(=O)N1CCN(C(=O)OC(C)(C)C)CC1)n1cc(CCO)nn1 | 3 | 14 | · | -24 | -10 | 38 | · | · | · | ·
CCCCCCCCCCCCC/C=C/[C@@H](O)[C@@H](N)CO | 4 | 39* | · | 13 | 18 | -8 | 83* | 65* | 13 | 23*
Cc1csc(NC(=O)c2cccc(S(=O)(=O)N3CCCCC3)c2)n1 | 13 | 13 | 0 | -18 | -18 | 11 | · | · | · | ·
Cc1ccc(OCCNC(=O)[C@@H](Cc2ccccc2)NC(=O)[C@H]2O[C@@H](n3ccc(=O)[nH]c3=O)[C@H](O)[C@@H]2O)cc1C | · | 5 | · | · | · | -22 | · | · | · | ·
CCc1ccc(Nc2cc(=O)n(C3CCCCC3)c(=O)[nH]2)cc1 | -2 | 79* | -2 | 8 | -8 | 44 | 108* | 50* | 81* | 32*
Cc1cccc(NC(=O)C2(c3ccccc3)CCOCC2)c1 | 15 | 2 | -11 | -6 | -14 | -2 | · | · | · | ·
c1cc2c(cc1C1CCCCC1)c1c3n2CCN=C3CCC1 | 2 | 66* | 13 | -9 | 2 | 44 | 59* | 24* | 39 | 17
O=c1c2cnn(-c3ccc(F)cc3)c2ncn1Cc1ccccc1 | 0 | 43* | -6 | -20 | -3 | 50* | 4 | 4 | 6 | 12
COC(=O)C1=C(C)N(Cc2ccc(C(F)(F)F)cc2)C(=NCC2CC2)NC1c1cccc(Cl)c1 (stereo not drawn) | · | 25 | · | · | · | 39 | · | · | · | ·
CCN(CC(=O)Nc1ccc(OC)cc1)C(=O)c1ccc(OCc2c(C)noc2C)cc1 | · | 2 | · | · | · | -16 | · | · | · | ·
Cc1cc(=O)oc2cc(OCc3c(F)cccc3Cl)ccc12 | · | 0 | · | · | · | -28 | · | · | · | ·
Cc1ccc(OCc2nnc(SCC(=O)Nc3sc(C)c(C)c3C#N)n2C)cc1 | 12 | 54* | -15 | 6 | 1 | 46 | 10 | 2 | 20 | 5
SMILES | OX1R antag-1 | TAAR1 ag | GPR7 antag | OX1R antag-2 | CHO parental Ca | TAAR1 antag | TAAR1 ag conf | Ga16 nonsel ag | TAAR1 desensitize | Ga16 nonsel ant
CN(C)CCOC1(Cc2ccc(F)cc2)CCC(C(C)(C)C)CC1 (stereo not drawn) | · | 56* | · | · | · | 25 | 51* | 34* | 34 | 23*
O=C(O)c1ccc(-c2ccc(/C=N/Nc3ccc([N+](=O)[O-])cc3)o2)cc1 | -1 | 131* | -7 | 77* | 64* | 82* | 86* | 66* | 88* | 70*
C=C1C(=O)C23C(O)C1CCC2C12COC3(O)C(O)C1C(C)(C)CCC2O (stereo not drawn) | · | 5 | · | · | · | -26 | · | · | · | ·
CN(Cc1ccccc1C#N)S(=O)(=O)c1cccs1 | 11 | 0 | -13 | -4 | -1 | 3 | · | · | · | ·
CCOc1ccc(S(=O)(=O)Nc2cccc(C(=O)N3CCN(c4ccccc4O)CC3)c2)cc1 | 0 | 11 | · | -11 | -28 | 36 | · | · | · | ·
O=C(NNC(=S)NC(=O)c1ccc(Br)cc1)c1ccc([N+](=O)[O-])cc1 | 21 | 124* | -3 | -3 | 11 | 95* | 142* | 110* | 96* | 65*
CC(C)C1C(=O)N(Cc2cn(CCC3OCCO3)nn2)CCS(=O)(=O)N1Cc1ccc(-c2ccc(F)cc2Cl)cc1 (stereo not drawn) | · | 2 | · | · | · | -23 | · | · | · | ·
CC1(Cc2ccc3ccccc3n2)C(=O)Nc2ccc(OC(F)(F)F)cc21 (stereo not drawn) | · | 1 | · | · | · | -6 | · | · | · | ·
O=C(Cc1cccs1)N[C@@H]1c2ccccc2CC[C@@H]1OCc1ccccc1 | 16 | 59* | · | -17 | -17 | 82* | 0 | 6 | 12 | 18
COC(=O)[C@H](CC(C)C)NS(=O)(=O)c1ccccc1 | 6 | 8 | -1 | -6 | -2 | 0 | · | · | · | ·
CCOC(=O)C1=C(C(=O)OCC)C2N(Cc3ccc(C#N)cc3)c3ccccc3[C@@]23C[C@@H](C(=O)OC)N(S(=O)(=O)c2ccccc2C)C3=N1 (stereo partly drawn) | · | 1 | · | · | · | -10 | · | · | · | ·
OCC1OC(n2cnc3c(NCCc4ccccc4)ncnc32)C(O)C1O (stereo not drawn) | 8 | 70* | · | -14 | -8 | 38 | 75* | 3 | 65* | 6

Screens deposited in PubChem BioAssay by The Scripps Research Institute Molecular Screening Center.
